These results are taken from ChEMBL document CHEMBL1128228, “2,3-Dihydro-1-benzofuran-5-ols as analogues of alpha-tocopherol that inhibit in vitro and ex vivo lipid autoxidation and protect mice against central nervous system trauma” (J Med Chem, 1995).

Molecules are shown by their SMILES. Activity calls are given as the source filed them. The rule behind the calls is not given here.

For test [1], the species on record is Rattus norvegicus. The experiment in a line: In vitro inhibition of lipid autoxidation (TBARS formation) of rat brain homogenate. Type of test: functional. A digest of the protocol:
(§1)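 Rat brain homogenate was incubated at 37 °C for 30 min, and TBARS formation was measured. The value is the concentration giving 50% inhibition, as mean ± SD with the number of experiments given.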

Test [2] relates to Mus musculus. The experiment in a line: Mouse brain drug concentration after 1 hr of 20 umol/kg subcutaneous administration. Type of test: functional, organism-based. A digest of the protocol:
(§2)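 Mouse brain homogenates taken 1 h after 20 μmol/kg sc were diluted in methanol containing 2% ascorbic acid and centrifuged. Supernatant was run on a C8 column with isocratic 0.1 M phosphate/50–75% methanol. Detection was electrochemical at 0.6 V. Results are nmol/g, mean ± SD, five mice per group.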

Test [3] is described as follows: Superoxyl radical (O2) scavenging reaction rate constant in competition with nitro-blue tetrazolium of superoxyl radicals formed by xanthine oxidase in the presence of xanthine. Type of test: functional.
The subject of test [4] is Mus musculus. The experiment in a line: Ex vivo inhibition of mouse brain lipid autoxidation after 1 hr by 20 umol/kg subcutaneous administration. Type of test: functional. The conditions noted are these: sc. A digest of the protocol:
(§3)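 Male CD1 mice (30 g, five per group) were given 20 μmol/kg sc or saline and killed 1 h later. Brains were frozen in liquid N2, stored at -80 °C, then homogenized 1/19 w/v in ice-cold water. Homogenate (10 mg tissue) was incubated in 20 mM KH2PO4 pH 7.3 with 0.14 M KCl (final) at 37 °C for 30 min. Unincubated samples gave basal TBARS.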

In test [5] the test system is Mus musculus. The experiment in a line: Ex vivo inhibition of mouse brain lipid autoxidation after 1 hr by 1 umol/kg subcutaneous administration. The test is classed as functional. To be noted: sc.
Test [6] has as its system Mus musculus. The experiment in a line: […] fter 1 hr by 20 umol/kg subcutaneous administration. The test is classed as functional, organism-based. A digest of the protocol:
as §2

Test [7] is filed under the species Rattus norvegicus. The test can be described thus: In vitro lipid autoxidation (TBARS formation) in rat brain homogenate; no inhibition. The test is classed as functional. A digest of the protocol: as §1
For test [8], the species on record is Mus musculus. The test can be described thus: Percentage number of paraparetic mice 1 hr after concussive head injury. The test is classed as functional. A digest of the protocol: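 Mice were dosed 12 mg/kg sc 30 min before concussive head injury, a blow of measured severity. At 1 h a blinded string test counted mice unable to raise their hind limbs onto a horizontal string as paraparetic. Groups had 20–25 mice and were compared with saline by χ-square.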

In test [9] the test system is Mus musculus. The experiment in a line: Ex vivo inhibition of mouse brain lipid autoxidation after 1 hr by 20 umol/kg subcutaneous administration; no inhibition. Type of test: functional, organism-based. A digest of the protocol: as §3
A short description of test [10]: O2 scavenging reaction rate constant for competition with nitro-blue tetrazolium of superoxyl radicals formed by xanthine oxidase in the presence of xanthine;No reaction. The test is classed as functional.

Consider `Cc1c(C)c2c(c(C)c1O)C(CN1CCN(Cc3ccccc3)CC1)C(C)(C)O2` (stereo not drawn), for which, in the test listed under Rattus norvegicus [1] (Rattus norvegicus, Brain), it took 300 nM to reach half-maximal inhibition (IC50). The compound further had a Concentration with Mus musculus [2] of 1.6 nM/g. For the same compound, the Rate constant in test [3] stood at 20000 M⁻¹ s⁻¹. In the test with Mus musculus [4], this compound came in with an inhibition in vivo at 20 µmol/kg of 24%.
Take `Cc1c(C)c2c(c(C)c1O)C(CNC(C)C)C(C)(C)O2` (stereo not drawn): the midpoint of inhibition in the test filed under Rattus norvegicus [1] (Rattus norvegicus, Brain), the IC50, lay at 1400 nM. This compound also gave an inhibition in vivo at 1 µmol/kg with Mus musculus [5] of 37%. Further, the Rate constant in test [3] came to 330000 M⁻¹ s⁻¹.
As to `Cc1c(C)c2c(c(C)c1O)C(CN1CCCCC1)C(C)(C)O2` (stereo not drawn), inhibition in the test filed under Rattus norvegicus [1] (Rattus norvegicus, Brain) was half-maximal at 400 nM (IC50). In the test on Mus musculus [5], this compound yielded an inhibition in vivo at 1 µmol/kg of 50%. Further, in test [3], the Rate constant is 90000 M⁻¹ s⁻¹.
In the test with Mus musculus [6], `CC(=O)Oc1c(C)c(C)c2c(c1C)C(CN1CCN(C)CC1)C(C)(C)O2` (stereo not drawn) gave a Concentration of 7.2 nM/g. The IC50 result in the test listed under Rattus norvegicus [7] is “Not Active”. Also, in the test on Mus musculus [4], the inhibition in vivo at 20 µmol/kg is 57%.
For `COC(=O)C1c2c(C)c(O)c(C)c(C)c2OC1(C)C` (stereo not drawn), the IC50 in the test listed under Rattus norvegicus [1] (Rattus norvegicus, Brain) was 3200 nM.
In the test filed under Rattus norvegicus [1] (Rattus norvegicus, Brain), `Cc1c(C)c2c(c(C)c1O)CCC(C)(CCN(C)C)O2` (stereo not drawn) gave an IC50 of 700 nM. For the same compound, the Rate constant in test [3] came out at 27000 M⁻¹ s⁻¹. The inhibition in vivo at 20 µmol/kg with Mus musculus [4] was 16%.
In the test filed under Rattus norvegicus [1] (Rattus norvegicus, Brain), `Cc1c(C)c2c(c(C)c1O)C(CO)C(C)(C)O2` (stereo not drawn) returned an IC50 of 2600 nM. Also, the Rate constant in test [3] came to 140000 M⁻¹ s⁻¹.
On to `Cc1c(C)c2c(c(C)c1O)C(C(=O)OCCN1CCN(C)CC1)C(C)(C)O2` (stereo not drawn), for which the IC50 in the test filed under Rattus norvegicus [1] (Rattus norvegicus, Brain) worked out at 3900 nM. The same compound yielded an inhibition in vivo at 20 µmol/kg in the test with Mus musculus [4] of 10%.
On to `Cc1c(C)c2c(c(C)c1O)CCC(C)(CC[N+](C)(C)C)O2.Cc1ccc(S(=O)(=O)[O-])cc1` (stereo not drawn), for which, in the test filed under Rattus norvegicus [1] (Rattus norvegicus, Brain), the IC50 worked out at 2000 nM. The same compound displayed a Paraparetic mice in the test filed under Mus musculus [8] of 40%. For the same compound, the Rate constant in test [3] was 24000 M⁻¹ s⁻¹.
As for `Cc1c(C)c2c(c(C)c1O)C(CN1CCN(CCO)CC1)C(C)(C)O2` (stereo not drawn), the IC50 in the test listed under Rattus norvegicus [1] (Rattus norvegicus, Brain) came to 500 nM. This compound showed a Paraparetic mice in the test filed under Mus musculus [8] of 40%. The compound further yielded a Concentration in the test on Mus musculus [2] of 6.5 nM/g. Further, the Rate constant in test [3] was 90000 M⁻¹ s⁻¹. In addition, the inhibition in vivo at 20 µmol/kg with Mus musculus [4] is 57%.
`Cc1c(C)c2c(c(C)c1O)C(C(=O)N1CCN(C)CC1)C(C)(C)O2` (stereo not drawn) had an IC50 in the test filed under Rattus norvegicus [1] (Rattus norvegicus, Brain) of 12000 nM. For the same compound, the Rate constant in test [3] worked out at 83000 M⁻¹ s⁻¹.
Compound `Cc1c(C)c2c(c(C)c1O)CC[C@@](C)(CCC[C@H](C)CCC[C@H](C)CCCC(C)C)O2` [ALPHA-TOCOPHEROL] registered an IC50 in the test listed under Rattus norvegicus [1] (Rattus norvegicus, Brain) of 14000 nM.
`Cc1c(C)c2c(c(C)c1O)C(C(=O)O)C(C)(C)O2` (stereo not drawn): the IC50 in the test filed under Rattus norvegicus [1] (Rattus norvegicus, Brain) amounted to 27000 nM. Moreover, the Rate constant in [3] stood at 67000 M⁻¹ s⁻¹.
As for `Cc1c(C)c2c(c(C)c1O)C(CN1CCN(c3ncccn3)CC1)C(C)(C)O2` (stereo not drawn), 400 nM corresponded to half-maximal inhibition in the test listed under Rattus norvegicus [1] (Rattus norvegicus, Brain) (IC50). This compound also gave a Concentration with Mus musculus [2] of 0.8 nM/g. In the test on Mus musculus [4], this compound displayed an inhibition in vivo at 20 µmol/kg of 29%.
On to `Cc1c(C)c2c(c(C)c1O)C(C(=O)N1CCN(CCO)CC1)C(C)(C)O2` (stereo not drawn), for which, in the test listed under Rattus norvegicus [1] (Rattus norvegicus, Brain), the IC50 is 19000 nM. Besides, in test [3], the Rate constant came to 43000 M⁻¹ s⁻¹.
On the same counts, the results for `Cc1c(C)c2c(c(C)c1O)C(C[N+](C)(C)C)C(C)(C)O2` (stereo not drawn) are 3600 nM and 49000 M⁻¹ s⁻¹.
As to `Cc1c(C)c2c(c(C)c1O)C(CN1CCN(CCOCCO)CC1)C(C)(C)O2` (stereo not drawn), in the test listed under Rattus norvegicus [1] (Rattus norvegicus, Brain), half-maximal inhibition (IC50) was put at 1200 nM. Moreover, in the test with Mus musculus [9], the inhibition entry is “inactive”. Further, in the test listed under Mus musculus [8], the Paraparetic mice worked out at 60%. Moreover, the Concentration in the test on Mus musculus [2] turned out to be 1.2 nM/g. For the same compound, the Rate constant in [3] worked out at 85000 M⁻¹ s⁻¹.
For `Cc1c(C)c2c(c(C)c1O)C(CN1CCN(C)CC1)C(C)(C)O2` (stereo not drawn), the IC50 in the test filed under Rattus norvegicus [1] turned out to be 400 nM; in the test listed under Rattus norvegicus [1] (Rattus norvegicus, Brain), 450 nM. In the test filed under Mus musculus [8], this compound registered a Paraparetic mice of 30%. Also, the Concentration in the test with Mus musculus [2] is 7.5 nM/g. In the test on Mus musculus [4], this compound returned an inhibition in vivo at 20 µmol/kg of 63%.
In turn, `Cc1c(C)c2c(c(C)c1O)C(CN(C)C)C(C)(C)O2` (stereo not drawn) returned an IC50 in the test listed under Rattus norvegicus [1] (Rattus norvegicus, Brain) of 700 nM. For the same compound, the inhibition entry with Mus musculus [9] is “inactive”. For the same compound, the Rate constant in [3] was 150000 M⁻¹ s⁻¹.
Turning to `CC(=O)OCCN1CCN(CC2c3c(C)c(OC(C)=O)c(C)c(C)c3OC2(C)C)CC1` (stereo not drawn), the Concentration in the test with Mus musculus [6] turned out to be 5.7 nM/g. Also, in test [10], the Rate constant result is “inactive”. For the same compound, in the test filed under Rattus norvegicus [7], the IC50 result is “Not Active”. In addition, the inhibition in vivo at 20 µmol/kg with Mus musculus [4] was 35%.

Usually IC50 stands for the concentration that gives 50% inhibition. Low readings indicate inhibition by little substance, high ones a need for much substance. The inhibition in vivo is the share of the control response that was lost under treatment. Lower therefore signals little suppression.
